Published values collected from several papers.
Compare with care: the assays were run in different laboratories.
PIK3CA H1047L: Phosphatidylinositol 4,5-bisphosphate 3-kinase catalytic subunit alpha isoform (PIK3CA, Homo sapiens, UniProt P42336, H1047L)
PIK3CA: Phosphatidylinositol 4,5-bisphosphate 3-kinase catalytic subunit alpha isoform (PIK3CA, Homo sapiens, UniProt P42336)
PIK3CA E545A: Phosphatidylinositol 4,5-bisphosphate 3-kinase catalytic subunit alpha isoform (PIK3CA, Homo sapiens, UniProt P42336, E545A)
PIK3CA Q546K: Phosphatidylinositol 4,5-bisphosphate 3-kinase catalytic subunit alpha isoform (PIK3CA, Homo sapiens, UniProt P42336, Q546K)
PIK3CA C420R: Phosphatidylinositol 4,5-bisphosphate 3-kinase catalytic subunit alpha isoform (PIK3CA, Homo sapiens, UniProt P42336, C420R)
PIK3CA E542K: Phosphatidylinositol 4,5-bisphosphate 3-kinase catalytic subunit alpha isoform (PIK3CA, Homo sapiens, UniProt P42336, E542K)

SMILES	target	assay	conditions	remaining binding [%]
CO[C@@H](C)c1c(Nc2ccc([C@@H](N(C)C(=O)C3CCS(=O)(=O)CC3)C(F)(F)F)cc2)cnc2cc(Cl)nn12	PIK3CA H1047L	cell-free assay, competition with immobilised ligand	1 µM	98
Cc1cnc(Nc2ccc(C(=O)N3CCC(N4CCCC4)CC3)cc2)nc1-c1cc2ccccc2s1	PIK3CA	binding, competition with immobilised ligand	1 µM	97
C[C@@H]1CCN(c2nccc(-c3cnn4ncccc34)n2)C1	PIK3CA E545A	binding	1 µM	88
C[C@@H](c1ccc(-n2cnc3c(N)ncnc32)cc1)N1CCc2nn(C)c(Cc3ccccc3)c2C1=O	PIK3CA	binding, competition with immobilised ligand	0.1 µM	82
N[C@@H]1CCN(c2nccc(-c3cnn4ncccc34)n2)C1	PIK3CA H1047L	binding	1 µM	100
Cc1nc(Cc2cccc(C(F)(F)F)c2)sc1-c1ccc(C(N)=O)nc1	PIK3CA E545A	cell-free assay, competition with immobilised ligand	1 µM	100
F[C@@H]1CCN(c2nccc(-c3cnn4ncccc34)n2)C1	PIK3CA E545A	binding	1 µM	92
CCN1CCN(Cc2ccc(C(=O)Nc3ccc(C)c(Oc4ccc5c(c4)CC(=O)N5)c3)cc2C(F)(F)F)CC1	PIK3CA Q546K	binding, competition with immobilised ligand	1 µM	100
Cc1cnn2ncc(-c3ccnc(N(C)C)n3)c2c1	PIK3CA E545A	binding	1 µM	100
O=C(NCC1CCOCC1)c1n[nH]cc1NC(=O)c1c(F)cccc1F	PIK3CA C420R	binding, competition with immobilised ligand	1 µM	100
O=C(c1ccc(Nc2ncc(Cl)c(-c3ccc(Cl)s3)n2)cc1)N1CCC(N2CCCC2)CC1	PIK3CA E545A	binding, competition with immobilised ligand	1 µM	100
CN(C)C(=O)Cn1cc(-c2nc([C@@](C)(c3ccc(-c4cnc(N)nc4)cc3)C3CC3)no2)cn1	PIK3CA E542K	cell-free assay, competition with immobilised ligand	1 µM	79
CN(C)c1nccc(-c2cnn3ncccc23)n1	PIK3CA	binding	1 µM	97
CN(C(=O)c1ccccc1)c1cc(N(C)c2ccc3c(c2)CCc2ccc(C(=O)NCCN4CCOCC4)cc2C3=O)ccc1F	PIK3CA C420R	cell-free assay, competition with immobilised ligand	1 µM	91
CN(C)c1ncc(F)c(-c2cnn3ncccc23)n1	PIK3CA H1047L	binding	1 µM	100
COc1cnc(Nc2cccc(S(N)(=O)=O)c2)nc1N1CCN(c2ccccc2)CC1	Phosphatidylinositol 4,5-bisphosphate 3-kinase catalytic subunit alpha isoform (PIK3CA, Homo sapiens, UniProt P42336, H1047Y)	binding, competition with immobilised ligand	1 µM	74
CCS(=O)(=O)c1cc2cc(C[C@](O)(CC(C)(C)c3ccc(F)cc3C(N)=O)C(F)(F)F)[nH]c2cn1	PIK3CA H1047L	cell-free assay, competition with immobilised ligand	1 µM	96
O=C(NCCCN1CCOCC1)c1ccc(Nc2nccc(-c3cc4ccccc4s3)n2)cc1	PIK3CA E542K	binding, competition with immobilised ligand	1 µM	41
O=c1nc(-c2ccccn2)sc2ccccc12	Phosphatidylinositol 4,5-bisphosphate 3-kinase catalytic subunit alpha isoform (PIK3CA, Homo sapiens, UniProt P42336, M1043I)	cell-free assay, competition with immobilised ligand	1 µM	100
CNC(=O)[C@@H]1CC[C@@H](n2c(-c3ccc4cnccc4c3)nc3ccc(C(=O)NCc4cccc(C(N)=O)c4)cc32)C1	PIK3CA Q546K	binding, competition with immobilised ligand	1 µM	100
